Results from different studies.
Protocols differ between the studies behind these lines.
Target: Mitogen-activated protein kinase 9 (MAPK9, Homo sapiens, UniProt P45984)

With `Nc1ncc2c(n1)-c1c([nH]c3ccc(C#CC4CC4)cc13)CCCC2` the remaining binding was 81% (binding; competition with immobilised ligand; 1 µM).
For `COc1cnc(Nc2cccc(S(N)(=O)=O)c2)nc1N1CCN(c2ccccc2)CC1`, the remaining binding was 72% (binding; competition with immobilised ligand; 1 µM).
With `CN(CCCC(F)(F)F)c1nccc(-c2cnn3ncccc23)n1` the remaining binding was 90% (binding; 1 µM).
For `COc1cnc(Nc2cccc(S(N)(=O)=O)c2)nc1N1CCN(c2ccccc2)C(=O)C1`, the remaining binding was 69% (binding; competition with immobilised ligand; 1 µM).
`CCC(=O)N[C@@H]1CC[C@H](C(=O)N(C)c2ccc(-c3nc4ccccc4o3)cc2)C1` gave a remaining binding of 98% (cell-free assay; competition with immobilised ligand; 1 µM).
`CCN1CCN(Cc2ccc(C(=O)Nc3ccc(C)c(Oc4ccc5c(c4)CC(=O)N5)c3)cc2C(F)(F)F)CC1` gave a remaining binding of 29% (binding; competition with immobilised ligand; 1 µM).
With `FC(F)(F)Oc1cccc(-c2cnc3ccc(-c4ccncc4)nn23)c1` the remaining binding was 76% (cell-free assay; competition with immobilised ligand; 5 µM).
`O=C(Nc1c[nH]nc1C(=O)NC1CCNCC1)c1cc(F)cc(F)c1` gave a remaining binding of 100% (binding; competition with immobilised ligand; 1 µM).
The remaining binding of `COc1ccnn2ncc(-c3ccnc(N(C)C)n3)c12` is reported as 100% (binding; 1 µM).
For `COc1cccc(CNC(=O)c2nc3scc(COCc4ccc(C(=O)O)cc4)c3c(=O)[nH]2)c1`, the remaining binding was 97.1% (cell-free assay; competition with immobilised ligand; 1 µM).
With `c1cnn2ncc(-c3ccnc(N4CCC45COC5)n3)c2c1` the remaining binding was 44% (binding; 1 µM).
With `N#Cc1ccccc1CSc1nnc2c(n1)[nH]c1ccccc12` the remaining binding was 90% (binding; competition with immobilised ligand; 10 µM).
With `C[C@H]1CCN(c2nccc(-c3cnn4ncccc34)n2)C1` the remaining binding was 60% (binding; 1 µM).
`O=C(c1ccc(Nc2ncc(Cl)c(-c3ccc(Cl)s3)n2)cc1)N1CCC(N2CCCC2)CC1` gave a remaining binding of 1.1% (binding; competition with immobilised ligand; 1 µM).
`CN(C(=O)c1ccccc1)c1cc(N(C)c2ccc3c(c2)CCc2ccc(C(=O)NCCN4CCOCC4)cc2C3=O)ccc1F` gave a remaining binding of 100% (cell-free assay; competition with immobilised ligand; 1 µM).
`N[C@H]1CCN(c2nccc(-c3cnn4ncccc34)n2)C1` has a remaining binding of 100% (binding; 1 µM).
For `C[C@H](c1ccc(F)cc1)N(Cc1cccc(C(=O)O)c1)C(=O)c1cnc2ccccc2c1`, the remaining binding was 81% (cell-free assay; competition with immobilised ligand; 1 µM).
The remaining binding of `O=C(NCCCN1CCOCC1)c1ccc(Nc2ncc(Cl)c(-c3ccc(Cl)s3)n2)cc1` is reported as 11% (binding; competition with immobilised ligand; 1 µM).
With `CNCc1ccccc1-c1csc([C@H](C)Nc2nc(C)nc3cc(OC)c(OC)cc23)c1` the remaining binding was 71% (cell-free assay; competition with immobilised ligand; 1 µM).
For `C[C@@H]1CN(c2ccc3ncc(-c4ccc5[nH]nc(C6CC6)c5c4)n3n2)C[C@H](C)O1`, the remaining binding was 80% (binding; competition with immobilised ligand; 50 nM).
`CNC(=O)Nc1ccc2c(c1)[C@@]1(CC2)OC(=O)N(CC(=O)N(Cc2ccc(F)cc2)[C@@H](C)C(F)(F)F)C1=O` gave a remaining binding of 69% (cell-free assay; competition with immobilised ligand; 1 µM).
The remaining binding of `CC1CCCN1c1nccc(-c2cnn3ncccc23)n1` (stereo not drawn) is reported as 100% (binding; 1 µM).
`Cc1cnc(Nc2ccc(C(=O)N3CCC(N4CCCC4)CC3)cc2)nc1-c1cc2ccccc2s1` has a remaining binding of 14% (binding; competition with immobilised ligand; 1 µM).
`CCC(=N\O)/C(C)=C/c1ccc(F)cc1` has a remaining binding of 92% (cell-free assay; competition with immobilised ligand; 1 µM).
